Laboratory results published in ChEMBL document CHEMBL3826928, “Incorporation of Phosphonate into Benzonaphthyridine Toll-like Receptor 7 Agonists for Adsorption to Aluminum Hydroxide” (J Med Chem, 2016).
pEC50: −log10 of the molar value. Active and inactive are the calls of the source. The calls are words filed in the database; no cut-off is given here.

What was measured:
[1] = target: T1, Toll-like receptor 8 (Homo sapiens) (UniProt Q9NR97); assay: Agonist activity at human TLR8 expressed in HEK293 cells up to 30 uM incubated for 6 hrs by luciferase reporter gene assay relative to resiquimod; format: cell-based
T1 sequence (whole entry): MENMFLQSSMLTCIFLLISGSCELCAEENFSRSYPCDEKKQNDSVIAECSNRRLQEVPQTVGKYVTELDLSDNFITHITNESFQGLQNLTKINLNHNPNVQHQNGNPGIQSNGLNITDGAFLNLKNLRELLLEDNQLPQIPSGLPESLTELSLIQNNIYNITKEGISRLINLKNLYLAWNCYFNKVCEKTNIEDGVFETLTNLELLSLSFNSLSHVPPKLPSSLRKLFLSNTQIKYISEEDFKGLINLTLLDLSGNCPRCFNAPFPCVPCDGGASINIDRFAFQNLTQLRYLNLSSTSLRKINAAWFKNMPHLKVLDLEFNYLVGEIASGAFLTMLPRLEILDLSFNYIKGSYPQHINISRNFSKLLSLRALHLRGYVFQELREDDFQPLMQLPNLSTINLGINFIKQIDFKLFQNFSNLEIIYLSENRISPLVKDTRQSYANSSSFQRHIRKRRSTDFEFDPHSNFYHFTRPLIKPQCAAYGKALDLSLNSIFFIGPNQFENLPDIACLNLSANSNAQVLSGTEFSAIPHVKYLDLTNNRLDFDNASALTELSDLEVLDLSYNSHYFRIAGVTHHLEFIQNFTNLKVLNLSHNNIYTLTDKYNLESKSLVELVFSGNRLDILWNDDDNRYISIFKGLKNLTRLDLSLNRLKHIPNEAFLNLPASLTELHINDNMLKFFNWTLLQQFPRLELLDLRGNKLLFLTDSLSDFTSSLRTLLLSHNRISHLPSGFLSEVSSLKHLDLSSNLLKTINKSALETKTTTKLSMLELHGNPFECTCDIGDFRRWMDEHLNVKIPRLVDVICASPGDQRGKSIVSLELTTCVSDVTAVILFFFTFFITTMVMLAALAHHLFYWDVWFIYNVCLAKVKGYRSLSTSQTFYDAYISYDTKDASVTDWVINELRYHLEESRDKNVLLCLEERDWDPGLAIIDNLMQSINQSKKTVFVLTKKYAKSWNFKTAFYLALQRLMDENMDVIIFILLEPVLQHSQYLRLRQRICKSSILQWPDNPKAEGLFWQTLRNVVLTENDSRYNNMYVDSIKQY

Toll-like receptor 7 [2] = target: T2, Toll-like receptor 7 (Mus musculus, UniProt P58681); assay: Agonist activity at TLR7 in Balb/c mouse splenocytes assessed as induction of IL-6 secretion in supernatant after 18 hrs; format: cell-based
T2 sequence (P58681 whole entry): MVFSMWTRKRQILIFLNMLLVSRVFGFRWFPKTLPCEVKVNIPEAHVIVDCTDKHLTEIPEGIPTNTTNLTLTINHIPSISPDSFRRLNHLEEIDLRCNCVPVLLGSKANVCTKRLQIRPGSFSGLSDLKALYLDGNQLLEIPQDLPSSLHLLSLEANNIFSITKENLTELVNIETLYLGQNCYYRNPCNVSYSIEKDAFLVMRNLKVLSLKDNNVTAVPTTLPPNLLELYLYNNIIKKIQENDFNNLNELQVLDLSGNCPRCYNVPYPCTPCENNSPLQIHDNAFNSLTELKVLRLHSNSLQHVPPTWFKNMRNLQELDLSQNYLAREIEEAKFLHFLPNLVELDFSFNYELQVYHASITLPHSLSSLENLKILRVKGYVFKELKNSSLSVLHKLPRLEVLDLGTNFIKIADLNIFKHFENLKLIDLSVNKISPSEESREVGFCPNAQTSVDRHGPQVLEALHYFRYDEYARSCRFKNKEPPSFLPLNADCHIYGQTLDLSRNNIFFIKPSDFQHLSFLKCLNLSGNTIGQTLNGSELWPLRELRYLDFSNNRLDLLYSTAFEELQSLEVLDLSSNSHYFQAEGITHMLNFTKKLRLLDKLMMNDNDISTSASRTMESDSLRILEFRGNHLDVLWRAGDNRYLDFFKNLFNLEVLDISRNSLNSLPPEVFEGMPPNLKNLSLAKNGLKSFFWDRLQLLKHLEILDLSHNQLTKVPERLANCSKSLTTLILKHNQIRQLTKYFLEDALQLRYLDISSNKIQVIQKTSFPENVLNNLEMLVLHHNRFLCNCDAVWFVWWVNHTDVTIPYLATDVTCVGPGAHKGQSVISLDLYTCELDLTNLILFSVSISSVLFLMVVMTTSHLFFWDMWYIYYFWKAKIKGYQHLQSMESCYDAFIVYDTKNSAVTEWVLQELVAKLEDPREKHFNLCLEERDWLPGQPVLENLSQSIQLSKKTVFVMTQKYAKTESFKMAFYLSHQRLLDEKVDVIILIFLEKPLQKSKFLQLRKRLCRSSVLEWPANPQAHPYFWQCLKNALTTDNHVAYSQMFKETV
In short: (§1)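 Spleens from female BALB/c mice (6−10 weeks), single-cell suspension, RBC lysis; 5 × 10⁵ splenocytes per well in RPMI 1640 with 10% FCS, 2-ME. Compounds as sodium salts (1 equiv NaOH) from 10 mM water stocks, 3-fold 10-point dilutions from 30 μM.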

Toll-like receptor 7 [3] = target: T3, Toll-like receptor 7 (Homo sapiens, UniProt Q9NYK1); assay: Agonist activity at human TLR7 expressed in HEK293 cells incubated for 6 hrs by luciferase reporter gene assay; format: cell-based
T3 sequence (Q9NYK1 whole entry): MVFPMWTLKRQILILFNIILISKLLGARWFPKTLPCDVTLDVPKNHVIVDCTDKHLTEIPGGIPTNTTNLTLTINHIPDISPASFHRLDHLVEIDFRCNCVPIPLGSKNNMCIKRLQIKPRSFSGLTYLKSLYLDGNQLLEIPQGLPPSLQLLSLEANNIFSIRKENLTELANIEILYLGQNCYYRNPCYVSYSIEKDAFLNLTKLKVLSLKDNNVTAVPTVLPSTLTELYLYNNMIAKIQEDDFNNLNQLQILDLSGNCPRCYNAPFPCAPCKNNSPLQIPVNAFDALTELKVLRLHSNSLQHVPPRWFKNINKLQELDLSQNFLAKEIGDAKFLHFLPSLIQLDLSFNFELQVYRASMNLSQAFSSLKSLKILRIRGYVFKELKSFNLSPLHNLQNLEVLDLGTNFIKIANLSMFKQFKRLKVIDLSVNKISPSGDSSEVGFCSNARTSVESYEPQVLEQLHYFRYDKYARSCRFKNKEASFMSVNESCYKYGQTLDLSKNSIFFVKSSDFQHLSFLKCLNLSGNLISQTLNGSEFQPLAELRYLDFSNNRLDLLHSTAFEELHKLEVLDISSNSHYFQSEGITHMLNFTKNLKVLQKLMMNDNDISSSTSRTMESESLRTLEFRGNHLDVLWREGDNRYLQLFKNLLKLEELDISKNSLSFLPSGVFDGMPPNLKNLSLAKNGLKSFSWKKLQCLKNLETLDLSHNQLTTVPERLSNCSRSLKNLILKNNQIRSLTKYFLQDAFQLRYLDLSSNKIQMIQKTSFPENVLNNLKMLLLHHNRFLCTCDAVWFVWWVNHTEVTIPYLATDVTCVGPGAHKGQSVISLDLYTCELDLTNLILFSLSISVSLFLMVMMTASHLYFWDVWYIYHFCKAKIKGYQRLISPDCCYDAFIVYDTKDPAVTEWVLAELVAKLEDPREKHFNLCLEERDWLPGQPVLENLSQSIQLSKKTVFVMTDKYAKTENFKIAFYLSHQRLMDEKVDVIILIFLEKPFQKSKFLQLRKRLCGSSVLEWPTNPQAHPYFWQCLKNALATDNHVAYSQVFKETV
In short: (§2)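 HEK293 stably carrying NF-κB-firefly luciferase reporter plus human TLR7 (best resiquimod-responding clone), maintained under puromycin/blasticidin. 25 000 cells per well in DMEM with 3% FCS.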

Toll-like receptor 7 [4] = target: T3, Toll-like receptor 7; assay: Agonist activity at TLR7 in human PBMC assessed as induction of IL-6 secretion in supernatant after 18 hrs; details: for pEC50: read-out: EC50
In short: (§3)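 Isolated human PBMCs washed in PBS, resuspended in RPMI1640 with 10% heat-inactivated FBS, pyruvate, HEPES, at 1 × 10⁶ cells/mL. Compounds as in-situ sodium salts from 10 mM aqueous stocks, 3-fold 10-point dilutions from 30 μM.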

[5] = target: T4, Toll-like receptor 7 (Mus musculus) (UniProt P58681); assay: Agonist activity at TLR7 in Balb/c mouse splenocytes assessed as induction of IL-6 secretion in supernatant after 18 hrs relative to resiquimod; format: cell-based; in short: as §1
T4 sequence (whole entry): T2 sequence (P58681 whole entry)

[6] = target: T5, Toll-like receptor 7 (Homo sapiens) (UniProt Q9NYK1); assay: Agonist activity at human TLR7 expressed in HEK293 cells incubated for 6 hrs by luciferase reporter gene assay relative to resiquimod; format: cell-based; in short: as §2
T5 sequence (whole entry): T3 sequence (Q9NYK1 whole entry)

[7] = target: T5, Toll-like receptor 7 (Homo sapiens); assay: Agonist activity at TLR7 in human PBMC assessed as induction of IL-6 secretion in supernatant after 18 hrs relative to resiquimod; format: cell-based; in short: as §3
[8] = target: T4, Toll-like receptor 7 (Mus musculus); assay: Agonist activity at TLR7 in Balb/c mouse splenocytes assessed as IL-6 level in supernatant after 18 hrs; format: cell-based; in short: as §1
[9] = target: T5, Toll-like receptor 7 (Homo sapiens); assay: Agonist activity at TLR7 in human PBMC assessed as IL-6 level in supernatant after 18 hrs; in short: as §3

Row | Structure (SMILES) | Activity [1] [%] | pEC50 (Toll-like receptor 7 [2]) | pEC50 (Toll-like receptor 7 [3]) | pEC50 (Toll-like receptor 7 [4]) | %max [5] [%] | EC50 (Toll-like receptor 7 [4]) | %max [6] [%] | %max [7] | Activity [8] [pg/mL] | Activity [9] [pg/mL]
1 | COc1ccc(CCc2cnc3c(N)nc4cc(/C=C/P(=O)(O)O)ccc4c3c2)c(C)c1 | < 5 | 5.60 | 6.82 | 5.77 | 81 | – | – | – | – | –
2 | COc1ccc(CCc2cnc3c(N)nc4cc(C(=O)P(=O)(O)O)ccc4c3c2)c(C)c1 | < 5 | 4.85 | 5.25 | – | 117 | Not Active | 112 | inactive | – | –
3 | COc1ccc(CCc2cnc3c(N)nc4cc(C(=O)C(F)(F)P(=O)(O)O)ccc4c3c2)c(C)c1 | < 5 | 5.47 | – | 5.11 | 100 | – | – | – | – | –
4 | Cc1ccc2c(c1)nc(N)c1ncc(CCc3ccc(OCCCC(F)(F)P(=O)(O)O)cc3C)cc12 | < 5 | 5.49 | – | 5.80 | 47 | – | – | – | – | –
5 | COc1ccc(CCc2cnc3c(N)nc4cc(/C=C(\F)P(=O)(O)O)ccc4c3c2)c(C)c1 | < 5 | 6.24 | – | 5.47 | 220 | – | – | – | – | –
6 | Cc1cc(OCCCP(=O)(O)O)ccc1CCc1cnc2c(N)nc3cc(CCC(=O)O)ccc3c2c1 | < 5 | 6.51 | – | 6.54 | 100 | – | – | – | – | –
7 | CCOCc1nc2c(N)nc3ccccc3c2n1CC(C)(C)O | – | – | – | – | – | – | – | – | 600 | 12500
8 | Cc1ccc2c(c1)nc(N)c1ncc(CCc3ccc(OCCOCCOCCP(=O)(O)O)cc3C)cc12 | < 5 | 5.44 | 5.51 | 5.09 | 83 | – | 94 | 55% | – | –
9 | COc1ccc(CCc2cnc3c(N)nc4cc(CCP(=O)(O)O)ccc4c3c2)c(C)c1 | < 5 | 6.89 | – | 6.40 | 124 | – | – | – | – | –
